Consider 30 molecules from ChEMBL document CHEMBL1122878, “New antihistaminic N-heterocyclic 4-piperidinamines. 3. Synthesis and antihistaminic activity of N-(4-piperidinyl)-3H-imidazo[4,5-b]pyridin-2-amines” (1985).

Common to all, as to assay type: functional
Test [1] concerns Rattus norvegicus. Description: In vivo antihistaminic activity after 2 hours of oral administration using 48/80 lethality test in rat. Put shortly:
(§1)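 Male inbred Wistar rats, 230–270 g, starved overnight, housed at 21 ± 1 °C and 65 ± 5% RH. Protection was survival at 4 h. ED50 by Finney from five rats per dose, at least three doses in a geometric series 0.0025–40 mg/kg.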

In test [2] the test system is Rattus norvegicus. Briefly: In vivo antihistaminic activity after 1 hour of subcutaneous administration using 48/80 lethality test in rat. The following applies: sc. In short, it runs like this:
as §1

In test [3] the test system is Cavia porcellus. Description: In vivo antihistaminic activity after 24 hr of oral administration using histamine lethality test in guinea pig. In short, it runs like this: (§2)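 Male albino guinea pigs, 280–360 g. Compound given orally in twofold dose increments 3, 24, 48 or 96 h before an iv challenge with histamine dihydrochloride at 1.25 mg/kg. Protection was survival at 1 h. PD50 with confidence limits by Finney, using 4–6 animals per dose and time point, at least three doses from a geometric series 0.0025–5.0 mg/kg.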

The test system of test [4] is Cavia porcellus. Description: In vivo antihistaminic activity after 48 hr of oral administration using histamine lethality test in guinea pig. In short, it runs like this:
as §2

For test [5], the system named is Cavia porcellus. Briefly: In vivo antihistaminic activity after 96 hr of oral administration using histamine lethality test in guinea pig. In short, it runs like this:
as §2

Test [6] relates to Cavia porcellus. Description: In vivo antihistaminic activity after 3 hr of oral administration using histamine lethality test in guinea pig. In short, it runs like this:
as §2

The subject of test [7] is Cavia porcellus. Briefly: In vivo antihistaminic activity after 24 hr of oral administration using histamine lethality test in guinea pig. Put shortly: as §2
Test [8] concerns Cavia porcellus. Description: In vivo antihistaminic activity after 3 hr of oral administration using histamine lethality test in guinea pig. In short, it runs like this: as §2
Test [9] has as its system Cavia porcellus. Briefly: In vivo antihistaminic activity after 48 hr of oral administration using histamine lethality test in guinea pig. Put shortly: as §2

Take `Fc1ccc(OCCCN2CCC(Nc3nc4cccnc4n3Cc3ccccc3)CC2)cc1`: the ED50 with Rattus norvegicus [1] and with Rattus norvegicus [2] was 1.25 mg/kg throughout.
Consider `COc1ccc(CCN2CCC(Nc3nc4cccnc4n3Cc3ccccc3)CC2)cc1`, for which the values for the ED50 in the test on Rattus norvegicus [1] and in the test with Rattus norvegicus [2] were 0.31 mg/kg and 0.16 mg/kg, respectively.
For `c1ccc(Cn2c(NC3CCN(C4CCCCC4)CC3)nc3cccnc32)cc1` the same measures were above 2.5 mg/kg and 0.63 mg/kg.
As to `c1ccc(Cn2c(NC3CCN(CCC(c4ccccc4)c4ccccc4)CC3)nc3cccnc32)cc1`, in the test with Rattus norvegicus [2], the ED50 (as a rule, the midpoint of the dose-response relation) was above 2.5 mg/kg.
As for `CN1CCC(Nc2nc3cccnc3n2Cc2ccc(F)cc2)CC1`, the ED50 in the test on Rattus norvegicus [1] is above 2.5 mg/kg; with Rattus norvegicus [2] it was 0.08 mg/kg.
On the same counts, the results for `Fc1ccc(Cn2c(NC3CCN(CCCOc4ccccc4)CC3)nc3cccnc32)cc1` are 0.31 mg/kg and 0.31 mg/kg.
As to `C=CCN1CCC(Nc2nc3cccnc3n2Cc2ccccc2)CC1`, the ED50 in the test with Rattus norvegicus [1] is above 2.5 mg/kg; in the test with Rattus norvegicus [2], 0.31 mg/kg.
On the same counts, the results for `c1ccc(Cn2c(NC3CCN(CCN4CCOCC4)CC3)nc3cccnc32)cc1` are 2.5 mg/kg and 0.63 mg/kg.
Regarding `CCn1nnn(CCN2CCC(Nc3nc4cccnc4n3Cc3ccc(F)cc3)CC2)c1=O`, the ED50 in the test on Rattus norvegicus [1] is above 2.5 mg/kg; in the test on Rattus norvegicus [2], 0.31 mg/kg.
On to `Oc1nc2ccccc2n1CCCN1CCC(Nc2nc3cccnc3n2Cc2ccc(F)cc2)CC1`, for which the ED50 was found to be 2.5 mg/kg in the test on Rattus norvegicus [1] and 0.63 mg/kg with Rattus norvegicus [2].
Regarding `Fc1ccc(Cn2c(NC3CCN(CCc4cccs4)CC3)nc3cccnc32)cc1`, the ED50 in the test with Rattus norvegicus [1] is above 2.5 mg/kg; in the test with Rattus norvegicus [2], 0.16 mg/kg.
For `CCCCN1CCC(Nc2nc3cccnc3n2Cc2ccccc2)CC1` the same measures were above 2.5 mg/kg and 0.16 mg/kg.
For `c1ccc(Cn2c(NC3CCN(CC4COc5ccccc5O4)CC3)nc3cccnc32)cc1` (stereo not drawn) the same measures were above 2.5 mg/kg and 0.63 mg/kg.
On the same counts, the results for `Fc1ccc(Cn2c(NC3CCN(CCc4ccccc4)CC3)nc3cccnc32)cc1` are above 2.5 mg/kg and 0.31 mg/kg.
In the case of `O=C(CCCN1CCC(Nc2nc3cccnc3n2Cc2ccc(F)cc2)CC1)c1ccc(F)cc1`, the ED50 in the test with Rattus norvegicus [1] worked out at 1.25 mg/kg; in the test with Rattus norvegicus [2] it was 0.04 mg/kg.
On the same counts, the results for `O=C(CCCN1CCC(Nc2nc3cccnc3n2Cc2ccccc2)CC1)c1ccc(F)cc1` are 1.25 mg/kg and 0.31 mg/kg.
For `OC(COc1ccccc1)CN1CCC(Nc2nc3cccnc3n2Cc2ccccc2)CC1` (stereo not drawn) the same measures were 0.63 mg/kg and 0.16 mg/kg.
On the same counts, the results for `O=C(NCCN1CCC(Nc2nc3cccnc3n2Cc2ccccc2)CC1)c1ccc(F)cc1` are 1.25 mg/kg and 0.08 mg/kg.
As for `CC(C)N1CCC(Nc2nc3cccnc3n2Cc2ccccc2)CC1`, the ED50 was above 2.5 mg/kg in the test with Rattus norvegicus [1] and 0.63 mg/kg in the test with Rattus norvegicus [2].
Molecule `Fc1ccc(Cn2c(NC3CCN(CCCC(c4ccc(F)cc4)c4ccc(F)cc4)CC3)nc3cccnc32)cc1` showed an ED50 in the test on Rattus norvegicus [2] above 2.5 mg/kg.
As to `C(=C\c1ccccc1)/CN1CCC(Nc2nc3cccnc3n2Cc2ccccc2)CC1`, the ED50 with Rattus norvegicus [1] and in the test on Rattus norvegicus [2] was 1.25 mg/kg in each case.
In the test on Rattus norvegicus [2], `Cc1cccc(C)c1NC(=O)CN1CCC(Nc2nc3cccnc3n2Cc2ccccc2)CC1` returned an ED50 above 2.5 mg/kg.
For the molecule `c1ccc(Cn2c(NC3CCN(CCOc4ccccc4)CC3)nc3cccnc32)cc1`, the ED50 amounted to 1.25 mg/kg with Rattus norvegicus [1] and 0.31 mg/kg with Rattus norvegicus [2].
Turning to `CN1CCC(Nc2nc3cccnc3n2Cc2ccccc2)CC1`, the ED50 is above 2.5 mg/kg in the test on Rattus norvegicus [1] and 0.08 mg/kg in the test on Rattus norvegicus [2].
As for `COc1ccc(CCN2CCC(Nc3nc4ccccc4n3Cc3ccc(F)cc3)CC2)cc1` [ASTEMIZOLE], the ED50 in the test with Cavia porcellus [3] worked out at 0.07 mg/kg; with Cavia porcellus [4] it was 0.04 mg/kg; with Cavia porcellus [5], 0.19 mg/kg; with Rattus norvegicus [1], 0.11 mg/kg; in the test on Rattus norvegicus [2], 0.11 mg/kg; with Cavia porcellus [6] it was 0.33 mg/kg.
On to `c1ccc(CCN2CCC(Nc3nc4cccnc4n3Cc3ccccc3)CC2)cc1`, for which the ED50 was above 2.5 mg/kg in the test with Rattus norvegicus [1] and 0.08 mg/kg in the test on Rattus norvegicus [2].
Turning to `CN(C)C(=O)C(CCN1CCC(Nc2nc3cccnc3n2Cc2ccccc2)CC1)(c1ccccc1)c1ccccc1`, the ED50 with Rattus norvegicus [2] is above 2.5 mg/kg.
As for `COc1ccc(CCN2CCC(Nc3nc4cccnc4n3Cc3ccc(F)cc3)CC2)cc1`, the ED50 in the test on Cavia porcellus [7] was determined as 0.12 mg/kg; in the test on Rattus norvegicus [1] it was 0.16 mg/kg; with Rattus norvegicus [2], 0.31 mg/kg; in the test with Cavia porcellus [8], 0.16 mg/kg; in the test on Cavia porcellus [9], 0.25 mg/kg.
Turning to `Fc1ccc(Cn2c(NC3CCN(CCc4ccccn4)CC3)nc3cccnc32)cc1`, the ED50 was determined as 0.31 mg/kg with Rattus norvegicus [1] and 0.04 mg/kg with Rattus norvegicus [2].
On the same counts, the results for `Fc1ccc(Cn2c(NC3CCN(C/C=C/c4ccccc4)CC3)nc3cccnc32)cc1` are above 2.5 mg/kg and 1.25 mg/kg.
